Source: ChEMBL document CHEMBL1123758, “Thromboxane synthetase inhibitors and antihypertensive agents. 3. N-[(1H-imidazol-1-yl)alkyl]heteroaryl amides as potent enzyme inhibitors” (J Med Chem, 1987)
Active and inactive are the calls of the source.

Key:
Thromboxane-A synthase = biological target: T1, Thromboxane-A synthase (Rattus norvegicus, UniProt P49430); assay: Inhibition of thromboxane formation at a concentration of 10e -6 M.
T1 sequence (P49430 whole entry): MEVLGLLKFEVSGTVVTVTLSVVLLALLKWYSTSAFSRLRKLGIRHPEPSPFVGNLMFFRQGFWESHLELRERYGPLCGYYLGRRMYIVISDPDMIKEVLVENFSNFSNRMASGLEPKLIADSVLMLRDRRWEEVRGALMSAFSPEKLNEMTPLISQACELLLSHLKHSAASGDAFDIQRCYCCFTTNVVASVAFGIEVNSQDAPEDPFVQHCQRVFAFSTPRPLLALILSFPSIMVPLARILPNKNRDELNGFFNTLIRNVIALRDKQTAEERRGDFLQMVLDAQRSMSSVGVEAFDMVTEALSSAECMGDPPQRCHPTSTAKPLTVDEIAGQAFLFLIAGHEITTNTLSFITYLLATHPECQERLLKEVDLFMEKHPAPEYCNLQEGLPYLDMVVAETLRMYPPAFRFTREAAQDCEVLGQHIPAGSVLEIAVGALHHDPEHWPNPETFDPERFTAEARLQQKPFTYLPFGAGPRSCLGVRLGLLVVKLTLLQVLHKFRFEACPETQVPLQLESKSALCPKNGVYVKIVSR

[1] = biological target: T2, Thromboxane-A synthase (Rattus norvegicus) (UniProt P49430); conditions: at 100 µM
T2 sequence (whole entry): T1 sequence (P49430 whole entry)

Rattus norvegicus [2] = assay: Antihypertensive activity was measured in spontaneously hypertensive rats (SHR) at 100 mg/kg peroral dose (2 days); NA denotes inactive; type: functional, organism-based; parameters: dose 100 mg/kg
How it was run: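 Male 16-week-old Okamoto SHR, mean arterial pressure about 170 mmHg. Dosed by gavage at 100 mg/kg (or less) as a suspension in 2% preboiled starch, with 0.9% NaCl loading at 25 mL/kg. A second identical dose without saline was given 24 h later. Mean arterial pressure was read at 28 h, using one to three rats. Active if ≤116 mmHg in one rat or a two-rat average ≤122 mmHg.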

[3] = biological target: T2, Thromboxane-A synthase (Rattus norvegicus); assay: Inhibition of thromboxane formation at a concentration of 10e -4 M.
How it was run: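 Washed SHR platelets in oxygenated Krebs phosphate buffer pH 7.4, (4.5-6.0) × 10^4 platelets/µL, with drug or vehicle, 10 min at 37 °C. Stopped on ice with citric acid. TXB2 in the supernatant was measured by direct RIA. Boiled-sample blanks were subtracted, then percent inhibition of TXB2 formation was calculated. Replicate number varies by entry.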

Rattus norvegicus [4] = assay: Antihypertensive activity was measured in spontaneously hypertensive rats (SHR) at 100 mg/kg peroral dose (2 days); active; type: functional, organism-based; parameters: dose 100 mg/kg
How it was run: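 Male Okamoto SHR, 16 weeks old, mean arterial pressure about 170 mmHg. Compound suspended in 2% preboiled starch at 50 mg/mL and given by gavage at 100 mg/kg or less with 0.9% NaCl loading (25 mL/kg). An identical dose without saline followed 24 h later. Mean arterial pressure was read 28 h after the first dose in one to three rats. Active: one rat ≤116 mmHg, or mean of two ≤122 mmHg.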

| IC50 (Thromboxane-A synthase) | inhibition [1] | inhibition [3] | SMILES | Activity (Rattus norvegicus [2]) | Activity (Rattus norvegicus [4]) |
| --- | --- | --- | --- | --- | --- |
| 200 nM | 99% |  | O=C(NCCCCn1ccnc1)c1ccc(Cl)s1 |  |  |
|  | 70% |  | O=C(NCCCn1cnc(-c2ccccc2)c1)c1ccc(Cl)s1 | inactive |  |
|  |  | 86% | Cc1cn(CCCNC(=O)c2ccc(Cl)nc2)cn1 |  |  |
|  | 65% |  | O=C(NCCn1ccnc1)c1ccco1 |  |  |
|  | 70% |  | O=C(NCCn1ccnc1)c1sc2ccccc2c1Cl |  |  |
|  | 100% |  | O=C(NCCCCCn1cncn1)c1ccc(Cl)s1 | inactive |  |
|  | 83% |  | O=C(NCCCCn1cncn1)c1ccc(Cl)s1 | inactive |  |
|  |  | 44% | Cc1nccn1CCCNC(=O)c1ccc(Cl)nc1 |  |  |
| 100 nM | 100% |  | O=C(NCCCn1ccnc1)c1cc2cc(Cl)ccc2s1 | inactive |  |
|  | 93% |  | O=C(NCCCn1ccnc1)c1cccs1 | inactive |  |
|  | 100% |  | Cc1cn(CCCNC(=O)c2cc3cc(Cl)ccc3[nH]2)cn1 | inactive |  |
|  | 84% |  | O=C(NCCCn1cncn1)c1cc2ccccc2o1 | inactive |  |
| 1300 nM | 96% |  | Cc1ccc(C(=O)NCCCn2ccnc2)s1 | inactive |  |
|  |  | 98% | CC(CNC(=O)c1ccc(Cl)nc1)Cn1ccnc1 (stereo unspecified) |  |  |
|  | 87% |  | O=C(NCCCCn1ccnc1)c1ccco1 | inactive |  |
|  | 100% |  | Cc1cn(CCCNC(=O)c2cc3ccccc3[nH]2)cn1 | inactive |  |
|  | 89% |  | Cn1c(C(=O)NCCCn2ccnc2)cc2ccccc21 | inactive |  |
|  | 96% |  | Cc1ccc2c(Cl)c(C(=O)NCCCn3ccnc3)sc2c1 | inactive |  |
|  | 94% |  | O=C(NCCCn1ccnc1)c1cc2ccccc2[nH]1 |  |  |
| 7 nM | 100% |  | O=C(NCCCCCn1ccnc1)c1cc2cc(Cl)ccc2[nH]1 |  |  |
|  | 64% |  | O=C(NCCCn1ccnc1)c1ccc([N+](=O)[O-])o1 |  | Active |
| 400 nM | 100% |  | O=C(NCCCn1ccnc1)c1cc(Br)c(Br)s1 | inactive |  |
|  | 56% |  | Cc1nccn1CCCNC(=O)c1cc2ccccc2n1C | inactive |  |
|  | 100% |  | O=C(NC/C=C/Cn1ccnc1)c1ccc(Cl)s1 | inactive |  |
| 300 nM | 100% |  | O=C(NCCCn1ccnc1)c1sc2ccccc2c1Cl |  |  |
| 300 nM | 97% |  | O=C(NCCCn1ccnc1)c1cc2ccccc2o1 | inactive |  |
|  | 30% |  | O=C(NCCCn1cncn1)c1cccs1 | inactive |  |
| 50 nM | 98% |  | CC(CCNC(=O)c1cc2cc(Cl)ccc2[nH]1)n1ccnc1 (stereo unspecified) |  |  |

| IC50 (Thromboxane-A synthase) | inhibition [1] | inhibition [3] | SMILES | Activity (Rattus norvegicus [2]) | Activity (Rattus norvegicus [4]) |
| --- | --- | --- | --- | --- | --- |
|  | 91% |  | O=C(NCCCCn1ccnc1)c1sc2ccccc2c1Cl | inactive |  |
|  | 97% |  | O=C(NCCCn1ccnc1)c1ccco1 | inactive |  |
|  | 85% |  | Cc1cn(CCCNC(=O)c2cc3ccccc3n2C)cn1 | inactive |  |
|  | 96% |  | COc1ccc2[nH]c(C(=O)NCCCn3ccnc3)cc2c1 | inactive |  |
| 3000 nM |  | 98% | CC(CCNC(=O)c1ccc(Cl)nc1)n1ccnc1 (stereo unspecified) |  |  |
|  | 22% |  | O=C(NCCCCn1cncn1)c1ccco1 | inactive |  |
|  | 95% |  | O=C(NCCCn1ccnc1)c1cc2cc(Cl)ccc2[nH]1 | inactive |  |
|  |  | 64% | O=C(NCCCn1ccnc1)c1cccnc1Cl |  |  |
| 3000 nM | 95% |  | O=C(NCCCCn1ccnc1)c1cccs1 |  |  |
| 3000 nM |  | 100% | O=C(NCCCCCn1ccnc1)c1ccc(Cl)nc1 |  |  |
|  |  | 87% | O=C(NCCCn1ccnc1)c1ccc(Cl)nc1 |  |  |
| 2000 nM | 100% |  | CC(CCNC(=O)c1ccc(Cl)s1)n1ccnc1 (stereo unspecified) |  |  |
| 27 nM |  | 93% | O=C(NCCCCCCCCn1ccnc1)c1cc2cc(Cl)ccc2[nH]1 |  |  |
| 40 nM | 100% |  | O=C(NCCCCn1ccnc1)c1cc2ccccc2[nH]1 | inactive |  |
|  | 78% |  | Cc1nccn1CCCNC(=O)c1ccc(Cl)s1 |  |  |
|  | 95% |  | Cc1cn(CCCNC(=O)c2ccc(Cl)s2)cn1 | inactive |  |
|  | 100% |  | CC(CNC(=O)c1cc2cc(Cl)ccc2[nH]1)Cn1ccnc1 (stereo unspecified) |  |  |
| 8000 nM |  | 94% | O=C(NCCCCn1ccnc1)c1ccc(Cl)nc1 |  |  |
| 200 nM | 100% |  | O=C(NCCCCCCn1ccnc1)c1ccc(Cl)s1 | inactive |  |
| 70 nM |  | 96% | O=C(NCCCCCCCCn1ccnc1)c1ccc(Cl)s1 |  |  |
|  | 83% |  | O=C(NCCCn1ccnc1)c1cccnc1 | inactive |  |
|  | 96% |  | O=C(NCCCn1ccnc1)c1sc2cc(F)ccc2c1Cl | inactive |  |
| 200 nM | 100% |  | O=C(NCCCCCn1ccnc1)c1ccc(Cl)s1 | inactive |  |
|  | 64% |  | O=C(NCCCn1cncn1)c1ccc(Cl)s1 | inactive |  |
|  | 82% |  | O=C(NCCCn1ccnc1)c1ccc(Br)o1 | inactive |  |
| 600 nM | 95% |  | O=C(NCCCn1ccnc1)c1ccc(Cl)s1 |  |  |
|  | 100% |  | O=C(NCCCCn1ccnc1)c1cc2cc(Cl)ccc2[nH]1 |  |  |
